From PubChem BioAssay
Shown are actives, neighbours in structure and some others; about 3.1% of the full set was active somewhere.
E-sel inducer = induces E-selectin expression in human endothelial cells | HUVEC E-selectin immunofluorescence imaging; normalized: neutral wells 0, TNF-alpha wells 100 | AID 686992 | activation, % at 7.58 µM | P16581 | 260,000 compounds, 0.37% hits;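 active means mean E-selectin-positive cell signal at least 10% of the positive control, reached in at least 60% of replicates, without over 20% cell loss; inconclusive means no rule given, readout overlaps actives, possibly toxicity-flagged; inactive means the rest, including those meeting only one limit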
Target sequence (P16581 whole entry, looked up): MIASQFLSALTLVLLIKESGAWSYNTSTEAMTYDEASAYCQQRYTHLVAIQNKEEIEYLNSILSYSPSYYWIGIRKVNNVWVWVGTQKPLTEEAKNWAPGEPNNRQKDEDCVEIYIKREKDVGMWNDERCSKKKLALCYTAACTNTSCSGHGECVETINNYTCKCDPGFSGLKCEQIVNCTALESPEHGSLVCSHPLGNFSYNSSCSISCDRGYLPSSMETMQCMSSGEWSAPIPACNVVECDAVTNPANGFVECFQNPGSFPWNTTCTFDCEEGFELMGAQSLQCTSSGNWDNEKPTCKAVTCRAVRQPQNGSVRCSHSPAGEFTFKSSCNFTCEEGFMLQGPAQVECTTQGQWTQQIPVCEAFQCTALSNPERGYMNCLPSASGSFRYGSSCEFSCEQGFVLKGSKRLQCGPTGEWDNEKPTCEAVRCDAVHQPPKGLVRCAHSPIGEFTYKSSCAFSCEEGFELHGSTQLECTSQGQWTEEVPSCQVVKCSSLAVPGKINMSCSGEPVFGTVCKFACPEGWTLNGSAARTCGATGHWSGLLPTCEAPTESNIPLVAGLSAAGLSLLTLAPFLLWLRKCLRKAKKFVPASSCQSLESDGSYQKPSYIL
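Test system: HUVEC | Signal: Immunofluorescence imaging | Read-out: Percent E-selectin-positive cells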
Cneo AK release = Cryptococcus neoformans lysis via adenylate kinase release. C. neoformans lysis, adenylate kinase release luminescence, 4 h; normalised: neutral wells 0, clomiphene wells 100. lysis activity, % at 15 µM. 360,000 compounds, 0.2% hits;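 active means mean lysis activity across replicates of at least 80%, whatever share of replicates individually reach that level; inactive means mean lysis activity below 80%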
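Test system: log-phase Cryptococcus neoformans yeast cells. Input: 5 × 10^6 yeast cells/mL. Medium: fresh YPD growth medium. Doses: single dose. Incubation: static 4 h at 37 °C with compound, 1 h detection. Measured by: luminescent adenylate kinase detection reagent. Read-out: signal increase indicating cell lysis. Benchmarks: Clomiphene.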
miR122 inh = inhibitors of miR-122 in Huh7 cells; Huh7 miR-122 Renilla luciferase sensor, 48 h; neutral wells = 0, positive control = 100; activation (reporter increase), % at 12.5 µM; 340,000 compounds, 0.3% hits;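 active means mean replicate activation score at least 90 and every replicate individually at or above 90; inconclusive means only one of the two criteria met; inactive means neither criterion met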;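 further: higher luciferase means less miR-122 activity so hits act as miR-122 inhibitors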
rRNA inh HTS = inhibits bacterial ribosomal RNA function over humanized ribosomes; 350,000 compounds, 1.6% hits; GFP signal change (wild-type ribosome), % (concentration not given with the values); E. coli WT GFP vs humanized-ribosome RFP mutants, fluorescence, 24 h; active compounds read low; DMSO median 0, no signal -100;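 active means significant combined selectivity score with lowered wild-type GFP, culture density cut under 30%, mutant RFP and density less affected; inactive means any of these conditions unmet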
DENV2 CPE = protects cells from dengue virus 2 cytopathic effect | DENV2-infected cells, cytopathic effect rescue, plate reader | CPE inhibition, % at 9.99 µM | 350,000 compounds, 1.7% hits | AID 651640; in the data active means CPE inhibition above about 20%, passing the limit was not always enough; inconclusive means no clear call, values can overlap the other calls; tested in BHK-21 cells
Numbers stand for hits.

For Cc1cccc(-c2ccc([C@H]3[C@H](CO)N4CCCCN(S(=O)(=O)c5ccccc5C)C[C@@H]34)cc2)c1 the results were E-sel inducer inactive, Cneo AK release inactive, miR122 inh inactive, rRNA inh HTS -38.6 and DENV2 CPE inactive.
`Cc1cc(N2CCCCC2)ccc1[N+](=O)[O-]` gave rRNA inh HTS -43 and DENV2 CPE inconclusive.
For Cc1ccc(-n2nnnc2SCC(=O)N2c3ccccc3NC(=O)C2(C)C)cc1 the results were Cneo AK release inactive and miR122 inh 160.
Screening Cc1sc2ncnc(N3CCC(C(=O)NNC(=O)COc4cccc(C(F)(F)F)c4)CC3)c2c1C returned E-sel inducer inactive, rRNA inh HTS -19 and DENV2 CPE inactive.
Screening O=C(NC1CCN(Cc2ccccc2)CC1)c1ccc2c(c1)[nH]c(=O)n2Cc1ccc(F)cc1 returned rRNA inh HTS -32 and DENV2 CPE inactive.
`O=C(O)c1c(C(=O)O)c(-c2ccc(Cl)c(Cl)c2)n2c1CSC2` gave E-sel inducer 58.4, Cneo AK release inactive, miR122 inh inactive, rRNA inh HTS inactive and DENV2 CPE inactive.
For O=C(NCc1ccco1)C1(S(=O)(=O)c2ccccc2)CC=CC1 the results were E-sel inducer inactive, Cneo AK release inactive, miR122 inh inactive, rRNA inh HTS inactive and DENV2 CPE 40.6.
For O=C1C(c2ccccc2)c2ccccc2N1Cc1ccccc1 (stereo not drawn) the results were E-sel inducer inactive, Cneo AK release inactive, miR122 inh inactive, rRNA inh HTS -20 and DENV2 CPE inactive.
CC(C)NC(=O)N(C)C[C@H]1Oc2ccc(NC(=O)CCC(F)(F)F)cc2CC(=O)N([C@H](C)CO)C[C@@H]1C was read as E-sel inducer 43, Cneo AK release inactive, miR122 inh inactive, rRNA inh HTS inactive and DENV2 CPE inactive.
Screening C[C@@H]1CN([C@H](C)CO)S(=O)(=O)c2ccc(Br)cc2O[C@H]1CN(C)Cc1cccnc1 returned E-sel inducer inactive, Cneo AK release inactive, rRNA inh HTS inactive and DENV2 CPE inactive.
Screening Cc1ccc(C(=O)NNC(=O)CSc2nnc(CNc3ccc(F)cc3)n2C)cc1 returned E-sel inducer 236, rRNA inh HTS inactive and DENV2 CPE inactive.
Screening CC(=O)C1=C(O)C(=O)N(CCc2ccccc2)C1c1ccccc1[N+](=O)[O-] (stereo not drawn) returned rRNA inh HTS inactive and DENV2 CPE 31.
`O=[N+]([O-])c1ccc(N2CCN(CCOc3nonc3-c3ccccc3)CC2)c(Cl)c1` gave Cneo AK release inactive, miR122 inh inactive, rRNA inh HTS inactive and DENV2 CPE inactive.
`Cc1noc(C)c1NC(=O)N(C)C[C@H]1Oc2ccc(NC(=O)Cc3ccccc3)cc2CC(=O)N([C@@H](C)CO)C[C@H]1C` gave E-sel inducer inactive, Cneo AK release inactive, miR122 inh inactive, rRNA inh HTS inactive and DENV2 CPE 54.4.
Screening CN1C(=O)c2cc(NS(=O)(=O)c3ccc(F)cc3)ccc2OC[C@@H]2O[C@@H](CC(=O)O)CC[C@@H]21 returned E-sel inducer inactive, Cneo AK release inactive, miR122 inh inactive, rRNA inh HTS inactive and DENV2 CPE inactive.
N#C[C@H]1[C@@H](c2ccc(-c3cccc(F)c3)cc2)[C@@H](CO)N1C(=O)NC1CCCCC1 was read as E-sel inducer inactive, rRNA inh HTS inactive and DENV2 CPE inactive.
O=C(C[C@@H]1CC[C@@H](NC(=O)C2CCOCC2)[C@@H](CO)O1)Nc1ccc(-c2ccccc2)cc1 was read as E-sel inducer inactive, Cneo AK release inactive, rRNA inh HTS inactive and DENV2 CPE inactive.
For O=C(NCCc1ccccc1)c1ccc([N+](=O)[O-])cc1 the results were Cneo AK release inactive and miR122 inh inactive.
C[C@H](CO)N1C[C@H](C)[C@H](CN(C)CC2CC2)Oc2cc(C#Cc3ccccc3)ccc2S1(=O)=O was read as E-sel inducer inactive, Cneo AK release inactive, miR122 inh inactive, rRNA inh HTS inactive and DENV2 CPE inactive.
Screening Cc1ccc(NC(=O)c2cc(-c3ccc(C)c(C)c3O)n[nH]2)cc1C returned E-sel inducer inactive, Cneo AK release inactive, miR122 inh inactive, rRNA inh HTS inactive and DENV2 CPE inactive.
Screening Cc1ccc(NC(=S)c2ccc(N(C)C)cc2)cc1 returned E-sel inducer inactive and miR122 inh inactive.
`O=C(N[C@@H]1CC[C@H](CCNC(=O)C2CCCCC2)O[C@@H]1CO)c1ccncc1` gave E-sel inducer inactive, Cneo AK release inactive, rRNA inh HTS inactive and DENV2 CPE inactive.
`C[C@H](CO)N1C[C@H](C)[C@@H](CN(C)Cc2ccccc2)Oc2c(NC(=O)c3cnccn3)cccc2C1=O` gave E-sel inducer inactive, Cneo AK release inactive, miR122 inh inactive, rRNA inh HTS inactive and DENV2 CPE inactive.
COc1ccccc1-c1ccccc1[C@H]1[C@H](C#N)N(C(=O)C2CCC2)[C@H]1CO was read as E-sel inducer inactive, rRNA inh HTS inactive and DENV2 CPE 50.0.
`Nc1ccn([C@@H]2O[C@H](C(=O)NCc3ccc4c(c3)OCO4)[C@@H](O)[C@H]2O)c(=O)n1` gave E-sel inducer inactive, Cneo AK release inactive, miR122 inh inactive, rRNA inh HTS inactive and DENV2 CPE inactive.
Cc1noc(C)c1NC(=O)N(C)C[C@@H]1Oc2ncc(C3=CCCCC3)cc2C(=O)N([C@@H](C)CO)C[C@@H]1C was read as miR122 inh inactive and rRNA inh HTS inactive.
Screening Cc1cc(=O)[nH]c2ccc(S(=O)(=O)Nc3ccccc3)cc12 returned Cneo AK release inactive, miR122 inh inactive, rRNA inh HTS inactive and DENV2 CPE inactive.
